Source: ChEMBL document CHEMBL1955714, “Synthesis and antidiabetic performance of β-amino ketone containing nabumetone moiety” (Bioorg Med Chem, 2012)
In brackets after ≈: the same amount, converted by molar mass.

Legend:
[1] = target: Peroxisome proliferator-activated receptor (Homo sapiens) (UniProt P37231+Q07869+Q03181); experiment: Activation of PPAR in human HepG2 cells at 10 ug/ml after 24 hrs by luciferase reporter gene assay relative to rosiglitazone; format: cell-based
Outline: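 HepG2 cells in low-glucose DMEM with 100 U mL-1 streptomycin/penicillin, plated at 1.5 × 10⁴ per well a day before transfection. At 70% confluence they were co-transfected with pPPRE-Luc (firefly) and phRL-TK (renilla). After 24 h the medium was replaced with sample-containing medium, with rosiglitazone as positive control. Dual firefly/renilla luciferase was read after a further 24 h; untransfected cells served as blank.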

Rattus norvegicus = organism: Rattus norvegicus; experiment: Inhibition of rat intestine alpha-glucosidase using maltose as substrate after 10 mins by spectrometric analysis relative to acarbose; set-up: concentration or dose not given beside the values
Outline: (§1)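 Enzyme and sample were preincubated at 37 °C for 10 min. Then 0.1 mol L-1 maltose was added and incubated 10 min at room temperature. The reaction was stopped and OD read at 490 nm. Blank (no enzyme, no sample) and negative (no sample) controls were run alongside.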

[2] = target: T1, Peroxisome proliferator-activated receptor (Homo sapiens, UniProt P37231+Q07869+Q03181); experiment: Activation of PPAR in human HepG2 cells after 24 hrs by luciferase reporter gene assay; format: cell-based
T1 sequence (P37231 whole entry): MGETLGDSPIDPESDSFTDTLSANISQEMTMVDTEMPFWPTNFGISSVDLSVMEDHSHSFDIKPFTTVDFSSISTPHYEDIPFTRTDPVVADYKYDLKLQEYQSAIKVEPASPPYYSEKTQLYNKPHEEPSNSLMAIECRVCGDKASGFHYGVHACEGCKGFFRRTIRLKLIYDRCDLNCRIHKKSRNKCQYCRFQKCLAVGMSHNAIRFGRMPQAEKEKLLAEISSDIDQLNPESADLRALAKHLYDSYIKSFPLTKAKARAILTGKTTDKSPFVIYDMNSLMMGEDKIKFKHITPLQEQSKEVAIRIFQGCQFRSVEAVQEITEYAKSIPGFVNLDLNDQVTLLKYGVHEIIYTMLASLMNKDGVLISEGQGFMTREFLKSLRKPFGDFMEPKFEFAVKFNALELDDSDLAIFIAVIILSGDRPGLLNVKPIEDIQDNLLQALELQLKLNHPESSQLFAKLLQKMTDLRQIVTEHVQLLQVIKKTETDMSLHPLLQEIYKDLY
T1 sequence (Q07869 whole entry): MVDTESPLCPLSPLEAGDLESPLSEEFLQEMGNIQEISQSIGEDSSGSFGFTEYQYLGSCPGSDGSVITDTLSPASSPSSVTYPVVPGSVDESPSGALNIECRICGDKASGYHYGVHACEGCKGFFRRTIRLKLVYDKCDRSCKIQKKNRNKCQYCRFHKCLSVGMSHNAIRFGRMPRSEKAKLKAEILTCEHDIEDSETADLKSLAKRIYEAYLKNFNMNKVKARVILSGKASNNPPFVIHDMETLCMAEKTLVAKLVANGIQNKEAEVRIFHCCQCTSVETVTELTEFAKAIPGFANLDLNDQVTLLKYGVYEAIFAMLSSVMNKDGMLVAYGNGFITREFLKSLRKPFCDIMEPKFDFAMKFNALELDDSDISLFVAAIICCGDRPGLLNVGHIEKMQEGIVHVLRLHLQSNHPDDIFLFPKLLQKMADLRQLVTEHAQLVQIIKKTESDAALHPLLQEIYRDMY
T1 sequence (Q03181 whole entry): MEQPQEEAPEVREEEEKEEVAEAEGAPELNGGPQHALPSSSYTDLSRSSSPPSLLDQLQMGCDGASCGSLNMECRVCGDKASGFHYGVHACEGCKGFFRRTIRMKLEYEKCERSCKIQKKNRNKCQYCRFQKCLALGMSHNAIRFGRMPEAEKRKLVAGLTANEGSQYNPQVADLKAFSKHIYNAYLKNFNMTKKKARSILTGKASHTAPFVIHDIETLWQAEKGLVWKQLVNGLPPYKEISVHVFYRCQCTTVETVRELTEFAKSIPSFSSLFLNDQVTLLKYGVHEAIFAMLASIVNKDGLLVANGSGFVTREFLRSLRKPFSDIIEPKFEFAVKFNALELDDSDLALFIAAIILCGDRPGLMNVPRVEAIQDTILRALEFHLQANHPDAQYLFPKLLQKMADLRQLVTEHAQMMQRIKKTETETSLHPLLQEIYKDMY

[3] = Inhibition of rat intestine alpha-glucosidase using maltose as substrate after 10 mins by spectrometric analysis; outline: as §1

| SMILES | Activity [1] [%] | inhibition (Rattus norvegicus) [%] | EC50 [2] [µg/mL] | IC50 [3] [µg/mL] |
| --- | --- | --- | --- | --- |
| COc1ccc2cc(CCC(=O)CC(Nc3cc(C)on3)c3ccc(Cl)c(Cl)c3)ccc2c1 (stereo not given) | 5.37 | 22.3 | – | – |
| COc1ccc2cc(CCC(=O)CC(Nc3ccc(S(N)(=O)=O)cc3)c3ccc(Cl)c(Cl)c3)ccc2c1 (stereo not given) | 45.8 | 34.8 | – | – |
| COc1ccc2cc(CCC(=O)CC(Nc3ccc(S(=O)(=O)Nc4cc(C)on4)cc3)c3ccc(O)cc3)ccc2c1 (stereo not given) | 13.8 | 7.07 | – | – |
| COc1ccc2cc(CCC(=O)CC(Nc3cc(C)on3)c3ccc([N+](=O)[O-])cc3)ccc2c1 (stereo not given) | 4.18 | 24.6 | – | – |
| COc1ccc2cc(CCC(=O)CC(Nc3ccc(S(N)(=O)=O)cc3)c3ccc([N+](=O)[O-])cc3)ccc2c1 (stereo not given) | 46.8 | 31.6 | – | – |
| COc1ccc2cc(CCC(=O)CC(Nc3ccc(S(N)(=O)=O)cc3)c3cccc(Cl)c3)ccc2c1 (stereo not given) | 58.7 | 40.8 | – | – |
| COc1ccc2cc(CCC(=O)CC(Nc3ccc(S(=O)(=O)Nc4cc(C)on4)cc3)c3ccc(Cl)cc3)ccc2c1 (stereo not given) | 3.92 | 44.2 | – | – |
| COc1ccc2cc(CCC(=O)CC(Nc3cc(C)on3)c3ccc(Cl)cc3Cl)ccc2c1 (stereo not given) | 11.5 | 13 | – | – |
| COc1ccc2cc(CCC(=O)CC(Nc3cc(C)on3)c3ccc(O)cc3)ccc2c1 (stereo not given) | 5.3 | 21.4 | – | – |
| COc1ccc2cc(CCC(=O)CC(Nc3cc(C)on3)c3cccc(Cl)c3)ccc2c1 (stereo not given) | 4.86 | 26.3 | – | – |
| COc1ccc2cc(CCC(=O)CC(Nc3ccc(S(N)(=O)=O)cc3)c3ccc(Cl)cc3)ccc2c1 (stereo not given) | 71.9 | 66.3 | 6.74 (≈ 12.9 µM) | 4.07 (≈ 7.78 µM) |
| COc1cccc(C(CC(=O)CCc2ccc3cc(OC)ccc3c2)Nc2cc(C)on2)c1 (stereo not given) | 41.6 | 15.8 | – | – |
| COc1ccc2cc(CCC(=O)CC(Nc3ccc(S(=O)(=O)Nc4cc(C)on4)cc3)c3ccc(Cl)c(Cl)c3)ccc2c1 (stereo not given) | 22.4 | 53.7 | – | – |
| CCCCOc1ccc(C(CC(=O)CCc2ccc3cc(OC)ccc3c2)Nc2ccc(S(N)(=O)=O)cc2)cc1 (stereo not given) | 18 | -4.69 | – | – |
| COc1ccc2cc(CCC(=O)CC(Nc3cc(C)on3)c3cccc([N+](=O)[O-])c3)ccc2c1 (stereo not given) | 9.11 | 24.4 | – | – |
| COc1ccc2cc(CCC(=O)CC(Nc3ccc(S(N)(=O)=O)cc3)c3ccco3)ccc2c1 (stereo not given) | 6.64 | 46.8 | – | – |
| COc1ccc2cc(CCC(=O)CC(Nc3ccc(S(=O)(=O)Nc4cc(C)on4)cc3)c3cccc(Cl)c3)ccc2c1 (stereo not given) | 19.6 | 47.1 | – | – |
| COc1cccc(C(CC(=O)CCc2ccc3cc(OC)ccc3c2)Nc2ccc(S(N)(=O)=O)cc2)c1 (stereo not given) | 60.3 | 15.7 | – | – |
| COc1ccc2cc(CCC(=O)CC(Nc3ccc(S(N)(=O)=O)cc3)c3cccc(C)c3)ccc2c1 (stereo not given) | 57.3 | 14.1 | – | – |
| COc1ccc2cc(CCC(=O)CC(Nc3ccc(S(=O)(=O)Nc4cc(C)on4)cc3)c3ccc(C)cc3)ccc2c1 (stereo not given) | 58.5 | 15.8 | – | – |
| COc1ccc2cc(CCC(=O)CC(Nc3ccc(S(N)(=O)=O)cc3)c3ccc4c(c3)OCO4)ccc2c1 (stereo not given) | 9.87 | -4.32 | – | – |
| COc1ccc2cc(CCC(=O)CC(Nc3ccc(S(=O)(=O)Nc4cc(C)on4)cc3)c3ccc(Cl)cc3Cl)ccc2c1 (stereo not given) | 64.5 | 20.3 | – | – |

| SMILES | Activity [1] [%] | inhibition (Rattus norvegicus) [%] | EC50 [2] [µg/mL] | IC50 [3] [µg/mL] |
| --- | --- | --- | --- | --- |
| COc1ccc2cc(CCC(=O)CC(Nc3ccc(S(N)(=O)=O)cc3)c3ccccc3)ccc2c1 (stereo not given) | 61 | 41.7 | – | – |
| COc1ccc2cc(CCC(=O)CC(Nc3cc(C)on3)c3ccc4c(c3)OCO4)ccc2c1 (stereo not given) | 12.6 | 0.35 | – | – |
| COc1ccc2cc(CCC(=O)CC(Nc3cc(C)on3)c3ccc(Cl)cc3)ccc2c1 (stereo not given) | 6.32 | 26.3 | – | – |
| COc1ccc2cc(CCC(=O)CC(Nc3ccc(S(=O)(=O)Nc4cc(C)on4)cc3)c3cccc(F)c3)ccc2c1 (stereo not given) | 36.7 | 24.7 | – | – |
| COc1ccc2cc(CCC(=O)CC(Nc3ccc(S(=O)(=O)Nc4cc(C)on4)cc3)c3ccc4c(c3)OCO4)ccc2c1 (stereo not given) | 43 | 19.2 | – | – |
| COc1ccc(C(CC(=O)CCc2ccc3cc(OC)ccc3c2)Nc2ccc(S(=O)(=O)Nc3cc(C)on3)cc2)cc1 (stereo not given) | 48.4 | 50.8 | – | – |
| COc1ccc2cc(CCC(=O)CC(Nc3cc(C)on3)c3ccc(Br)cc3)ccc2c1 (stereo not given) | 2.87 | 1.42 | – | – |
| COc1ccc(C(CC(=O)CCc2ccc3cc(OC)ccc3c2)Nc2cc(C)on2)cc1 (stereo not given) | 3.13 | 10.8 | – | – |
| COc1ccc2cc(CCC(=O)CC(Nc3cc(C)on3)c3cccc(C)c3)ccc2c1 (stereo not given) | 12.7 | 10.2 | – | – |
| COc1ccc2cc(CCC(=O)CC(Nc3ccc(S(N)(=O)=O)cc3)c3ccc4cc(OC)ccc4c3)ccc2c1 (stereo not given) | 19.1 | 6.39 | – | – |
| COc1ccc2cc(CCC(=O)CC(Nc3ccc(S(=O)(=O)Nc4cc(C)on4)cc3)c3cccc([N+](=O)[O-])c3)ccc2c1 (stereo not given) | 81.8 | 41.6 | – | – |
| COc1cccc(C(CC(=O)CCc2ccc3cc(OC)ccc3c2)Nc2ccc(S(=O)(=O)Nc3cc(C)on3)cc2)c1 (stereo not given) | 78.2 | 12.7 | – | – |
| CCCCOc1ccc(C(CC(=O)CCc2ccc3cc(OC)ccc3c2)Nc2ccc(S(=O)(=O)Nc3cc(C)on3)cc2)cc1 (stereo not given) | 83.3 | 14.3 | – | – |
| CCCCOc1ccc(C(CC(=O)CCc2ccc3cc(OC)ccc3c2)Nc2cc(C)on2)cc1 (stereo not given) | 6.33 | 11 | – | – |
| COc1ccc2cc(CCC(=O)CC(Nc3ccc(S(N)(=O)=O)cc3)c3ccc(Br)cc3)ccc2c1 (stereo not given) | 67.3 | 79.7 | 8.21 (≈ 14.5 µM) | 2.92 (≈ 5.15 µM) |
| COc1ccc2cc(CCC(=O)CC(Nc3cc(C)on3)c3ccc(C)cc3)ccc2c1 (stereo not given) | 11.5 | 7.23 | – | – |
| COc1ccc2cc(CCC(=O)CC(Nc3ccc(S(=O)(=O)Nc4cc(C)on4)cc3)c3cccc(C)c3)ccc2c1 (stereo not given) | 68.4 | 70.5 | – | 3.24 (≈ 5.55 µM) |
| COc1ccc2cc(CCC(=O)CC(Nc3ccc(S(N)(=O)=O)cc3)c3cccc([N+](=O)[O-])c3)ccc2c1 (stereo not given) | 14.8 | 32.7 | – | – |
| COc1ccc2cc(CCC(=O)CC(Nc3cc(C)on3)c3ccccc3)ccc2c1 (stereo not given) | 5.83 | 7.36 | – | – |
| COc1ccc2cc(CCC(=O)CC(Nc3ccc(S(=O)(=O)Nc4cc(C)on4)cc3)c3ccccc3)ccc2c1 (stereo not given) | 17.8 | 14.9 | – | – |
| COc1ccc2cc(CCC(=O)CC(Nc3cc(C)on3)c3cccc(F)c3)ccc2c1 (stereo not given) | 30.1 | 13.3 | – | – |
| COc1ccc2cc(CCC(=O)CC(Nc3ccc(S(N)(=O)=O)cc3)c3ccc(O)cc3)ccc2c1 (stereo not given) | 73.4 | 52.8 | 5.56 (≈ 11 µM) | 4.14 (≈ 8.2 µM) |
